Measurements published in ChEMBL document CHEMBL4311983, “Development of chalcone-O-alkylamine derivatives as multifunctional agents against Alzheimer's disease” (Eur J Med Chem, 2019).

Columns and labels:
[1] = Inhibition of Cu2+-induced amyloid beta (1 to 42 residues) aggregation at 25 uM after 24 hrs by thioflavin T-based fluorescence assay relative to control
Outline: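 Aβ1-42 (25 μM final) with Cu2+ (25 μM final) in 20 mM HEPES pH 6.6, 150 NaCl, ± compound 25 μM final, 37 °C for 24 h; 5 μM ThT in 50 mM glycine-NaOH pH 8.50 added; ex 446/em 490 nm; triplicate.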

[2] = biological target: Amyloid-beta precursor protein (Homo sapiens) (UniProt P05067); assay: Inhibition of HFIP-pretreated amyloid beta (1 to 42 residues) (unknown origin) self aggregation at 25 uM after 24 hrs by ThT-based fluorescence method relative to control
Outline: (§1)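 HFIP-treated Aβ1-42, dried, redissolved in DMSO; 25 μM final peptide incubated with 25 μM compound in 50 mM phosphate buffer pH 7.40, 37 °C, 24 h; 5 μM ThT in 50 mM glycine-NaOH pH 8.0 added; fluorescence ex 446/em 490 nm.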

[3] = Antioxidant activity assessed as trolox equivalent of AAPH-induced radical scavenging activity preincubated for 15 mins followed by AAPH addition measured every minute for 120 mins by ORAC fluorescein assay; assay type: functional
Outline: (§2)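 ORAC-FL in 75 mM phosphate buffer pH 7.40; fluorescein 150 nM final plus test antioxidant; Trolox standard at 1-8 μM final; values as Trolox equivalents.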

[4] = biological target: T1, Amine oxidase [flavin-containing] A (Homo sapiens, UniProt P21397); assay: Inhibition of recombinant human MAO-A expressed in baculovirus infected BTI insect cells at 10 uM using kynuramine as substrate after 30 mins by fluorescence based assay relative to control; conditions: 0.5 h
T1 sequence (P21397 whole entry): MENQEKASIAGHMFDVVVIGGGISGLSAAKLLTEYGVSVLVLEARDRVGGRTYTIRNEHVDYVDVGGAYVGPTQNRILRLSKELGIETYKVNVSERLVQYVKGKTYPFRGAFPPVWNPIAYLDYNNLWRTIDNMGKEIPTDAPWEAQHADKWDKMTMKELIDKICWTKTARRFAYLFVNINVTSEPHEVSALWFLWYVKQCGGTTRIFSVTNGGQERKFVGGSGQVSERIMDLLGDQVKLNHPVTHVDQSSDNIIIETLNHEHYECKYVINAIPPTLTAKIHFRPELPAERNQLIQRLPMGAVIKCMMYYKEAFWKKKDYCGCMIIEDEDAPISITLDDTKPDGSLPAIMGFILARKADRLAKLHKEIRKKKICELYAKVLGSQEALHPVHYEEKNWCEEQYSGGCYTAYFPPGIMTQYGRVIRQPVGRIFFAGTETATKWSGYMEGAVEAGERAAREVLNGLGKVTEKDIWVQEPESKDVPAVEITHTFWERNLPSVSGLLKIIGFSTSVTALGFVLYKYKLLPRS

[5] = biological target: T2, Amine oxidase [flavin-containing] B (Homo sapiens, UniProt P27338); assay: biochemical; assay type: cell-based
T2 sequence (P27338 whole entry): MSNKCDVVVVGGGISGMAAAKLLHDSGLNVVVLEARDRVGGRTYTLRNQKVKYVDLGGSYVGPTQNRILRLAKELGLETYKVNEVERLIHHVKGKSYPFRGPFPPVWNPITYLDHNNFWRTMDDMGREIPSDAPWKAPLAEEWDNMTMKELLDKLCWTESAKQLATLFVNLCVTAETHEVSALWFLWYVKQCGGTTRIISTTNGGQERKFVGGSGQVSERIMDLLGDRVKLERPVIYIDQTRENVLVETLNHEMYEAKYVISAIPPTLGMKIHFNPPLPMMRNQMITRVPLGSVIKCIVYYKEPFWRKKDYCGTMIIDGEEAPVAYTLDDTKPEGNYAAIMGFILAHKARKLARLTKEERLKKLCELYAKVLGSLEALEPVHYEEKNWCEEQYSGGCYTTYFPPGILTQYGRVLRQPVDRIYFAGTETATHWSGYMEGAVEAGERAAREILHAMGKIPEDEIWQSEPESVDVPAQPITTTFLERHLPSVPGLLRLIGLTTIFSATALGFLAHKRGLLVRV

[6] = Selectivity index, ratio of IC50 for equine BuChE to IC50 for electric eel AChE
Outline: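 Ratio of Ellman-assay IC50 values, BuChE over AChE. Enzymes were equine serum BuChE and electric eel AChE, each at 0.05 U/mL final in pH 8.0 phosphate buffer. Each IC50 is the mean of three independent experiments run in triplicate.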

Cholinesterase [7] = biological target: Cholinesterase (Equus caballus, UniProt P81908); assay: Inhibition of equine butyrylcholinesterase using butyrylthiocholine iodide as substrate incubated for 15 mins by Ellman's method
Outline: (§3)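 Modified Ellman assay in phosphate buffer pH 8.0, with enzyme at 0.05 U/mL final: eel AChE, equine serum BuChE or human serum BuChE. Test compound was added at several concentrations, and blanks lacked enzyme.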

Acetylcholinesterase [8] = biological target: T3, Acetylcholinesterase (Electrophorus electricus, UniProt O42275); assay type: single protein
Cholinesterase [9] = biological target: T4, Cholinesterase (Homo sapiens, UniProt P06276); assay: Inhibition of BuChE (unknown origin)
[10] = biological target: T2, Amine oxidase [flavin-containing] B; assay: Inhibition of MAO-B (unknown origin)
[11] = biological target: Amyloid-beta precursor protein (Homo sapiens) (UniProt P05067); assay: Inhibition of self-induced amyloid beta ( 1 to 42 residues) (unknown origin) aggregation relative to control; conditions: concentration not given here; outline: as §1
Acetylcholinesterase [12] = biological target: T3, Acetylcholinesterase; assay: Inhibition of Electric eel AChE; outline: as §3
[13] = Antioxidant activity assessed as AAPH scavenging activity by ORAC fluorescein assay; assay type: functional; outline: as §2
[14] = biological target: T2, Amine oxidase [flavin-containing] B; assay: Inhibition of MAO-B (unknown origin) relative to control
Cholinesterase [15] = biological target: T4, Cholinesterase; assay: Inhibition of human BuChE using butyrylthiocholine iodide as substrate incubated for 15 mins by Ellman's method; outline: as §3
Acetylcholinesterase [16] = biological target: Acetylcholinesterase (Homo sapiens, UniProt P22303); assay: Inhibition of human AChE using acetylthiocholine iodide as substrate after 15 mins by Ellman's method
[17] = Disaggregation of Cu2+ induced preformed fibrils of amyloid beta (1 to 42) at 25 uM preincubated with Cu2+ for 24 hrs followed by compound addition and measured after 24 hrs by thioflavin-T based fluorescence assay relative to control
Outline: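 Aβ1-42 and Cu2+ (each 25 μM final) in 20 mM HEPES pH 6.6, 150 mM NaCl, preincubated 24 h at 37 °C; compound (25 μM final) added, another 24 h at 37 °C under film; 5 μM ThT in glycine-NaOH added; ex 446/em 490 nm; triplicate.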

Cholinesterase (Equus caballus, UniProt P81908), sequence (P81908 whole entry): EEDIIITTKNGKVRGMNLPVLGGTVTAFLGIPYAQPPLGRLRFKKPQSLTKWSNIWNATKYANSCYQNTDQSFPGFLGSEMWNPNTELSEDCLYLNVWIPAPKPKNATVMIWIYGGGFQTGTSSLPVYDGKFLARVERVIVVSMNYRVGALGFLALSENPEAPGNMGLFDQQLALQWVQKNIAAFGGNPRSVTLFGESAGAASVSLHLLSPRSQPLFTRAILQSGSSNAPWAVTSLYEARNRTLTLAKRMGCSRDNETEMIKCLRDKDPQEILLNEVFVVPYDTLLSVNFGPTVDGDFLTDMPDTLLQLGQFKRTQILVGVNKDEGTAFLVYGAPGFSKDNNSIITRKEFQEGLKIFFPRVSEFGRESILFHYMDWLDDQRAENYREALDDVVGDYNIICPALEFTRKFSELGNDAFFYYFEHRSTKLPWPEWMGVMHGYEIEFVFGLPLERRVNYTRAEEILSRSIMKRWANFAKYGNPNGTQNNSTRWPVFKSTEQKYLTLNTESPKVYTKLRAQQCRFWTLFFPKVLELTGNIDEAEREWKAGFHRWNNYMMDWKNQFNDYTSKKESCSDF
T3 sequence (O42275 whole entry): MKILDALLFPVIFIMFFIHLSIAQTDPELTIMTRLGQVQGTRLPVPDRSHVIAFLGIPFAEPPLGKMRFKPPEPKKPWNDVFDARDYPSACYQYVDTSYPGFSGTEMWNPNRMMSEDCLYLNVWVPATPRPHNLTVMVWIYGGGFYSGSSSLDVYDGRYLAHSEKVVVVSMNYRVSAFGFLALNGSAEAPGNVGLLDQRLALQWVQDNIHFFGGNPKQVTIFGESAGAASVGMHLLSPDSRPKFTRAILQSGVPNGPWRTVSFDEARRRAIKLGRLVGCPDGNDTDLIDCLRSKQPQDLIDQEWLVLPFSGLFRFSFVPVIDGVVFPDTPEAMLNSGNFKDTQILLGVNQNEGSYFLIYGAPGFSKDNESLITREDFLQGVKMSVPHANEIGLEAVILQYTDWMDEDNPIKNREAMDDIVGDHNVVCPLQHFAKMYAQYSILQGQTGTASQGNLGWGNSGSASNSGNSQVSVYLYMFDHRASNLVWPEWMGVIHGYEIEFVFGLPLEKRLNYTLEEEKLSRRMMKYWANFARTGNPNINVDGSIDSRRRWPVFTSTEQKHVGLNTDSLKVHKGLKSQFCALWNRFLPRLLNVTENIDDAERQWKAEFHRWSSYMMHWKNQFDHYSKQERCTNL
Amyloid-beta precursor protein (Homo sapiens), sequence (P05067 whole entry, the tested form may be a part): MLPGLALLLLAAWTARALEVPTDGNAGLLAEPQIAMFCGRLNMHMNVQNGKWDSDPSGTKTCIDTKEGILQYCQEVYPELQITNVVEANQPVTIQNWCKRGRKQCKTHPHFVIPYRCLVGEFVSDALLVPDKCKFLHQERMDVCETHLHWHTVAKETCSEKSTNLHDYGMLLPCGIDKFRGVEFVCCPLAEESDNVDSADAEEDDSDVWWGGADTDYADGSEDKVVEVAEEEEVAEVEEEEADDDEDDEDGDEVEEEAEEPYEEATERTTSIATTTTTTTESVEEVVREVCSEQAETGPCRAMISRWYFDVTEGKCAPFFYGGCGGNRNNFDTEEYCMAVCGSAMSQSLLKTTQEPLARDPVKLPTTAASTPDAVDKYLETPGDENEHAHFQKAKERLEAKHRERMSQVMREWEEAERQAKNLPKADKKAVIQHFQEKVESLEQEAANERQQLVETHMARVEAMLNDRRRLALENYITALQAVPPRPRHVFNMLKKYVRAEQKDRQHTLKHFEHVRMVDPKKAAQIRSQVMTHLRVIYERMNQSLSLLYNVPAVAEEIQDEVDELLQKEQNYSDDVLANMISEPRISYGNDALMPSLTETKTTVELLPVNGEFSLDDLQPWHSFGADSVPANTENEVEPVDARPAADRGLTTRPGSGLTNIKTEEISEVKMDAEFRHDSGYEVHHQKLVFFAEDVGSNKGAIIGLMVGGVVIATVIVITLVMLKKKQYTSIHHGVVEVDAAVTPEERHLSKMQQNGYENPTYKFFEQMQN
T4 sequence (P06276 whole entry): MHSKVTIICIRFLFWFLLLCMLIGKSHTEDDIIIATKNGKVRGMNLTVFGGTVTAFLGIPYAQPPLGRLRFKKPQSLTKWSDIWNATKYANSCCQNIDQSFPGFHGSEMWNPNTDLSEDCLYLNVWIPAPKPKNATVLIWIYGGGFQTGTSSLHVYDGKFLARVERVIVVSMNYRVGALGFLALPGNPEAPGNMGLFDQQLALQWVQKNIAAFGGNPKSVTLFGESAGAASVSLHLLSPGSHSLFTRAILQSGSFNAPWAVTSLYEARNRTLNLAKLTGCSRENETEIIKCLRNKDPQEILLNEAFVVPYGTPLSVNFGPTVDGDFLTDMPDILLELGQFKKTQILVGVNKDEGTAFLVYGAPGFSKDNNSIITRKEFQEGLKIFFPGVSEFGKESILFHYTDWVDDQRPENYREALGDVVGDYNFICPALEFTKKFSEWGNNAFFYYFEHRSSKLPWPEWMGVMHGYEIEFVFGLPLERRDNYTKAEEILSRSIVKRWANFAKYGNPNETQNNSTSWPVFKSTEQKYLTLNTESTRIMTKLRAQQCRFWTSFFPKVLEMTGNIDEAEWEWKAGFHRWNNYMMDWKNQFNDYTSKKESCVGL
Acetylcholinesterase (Homo sapiens, UniProt P22303), sequence (P22303 whole entry): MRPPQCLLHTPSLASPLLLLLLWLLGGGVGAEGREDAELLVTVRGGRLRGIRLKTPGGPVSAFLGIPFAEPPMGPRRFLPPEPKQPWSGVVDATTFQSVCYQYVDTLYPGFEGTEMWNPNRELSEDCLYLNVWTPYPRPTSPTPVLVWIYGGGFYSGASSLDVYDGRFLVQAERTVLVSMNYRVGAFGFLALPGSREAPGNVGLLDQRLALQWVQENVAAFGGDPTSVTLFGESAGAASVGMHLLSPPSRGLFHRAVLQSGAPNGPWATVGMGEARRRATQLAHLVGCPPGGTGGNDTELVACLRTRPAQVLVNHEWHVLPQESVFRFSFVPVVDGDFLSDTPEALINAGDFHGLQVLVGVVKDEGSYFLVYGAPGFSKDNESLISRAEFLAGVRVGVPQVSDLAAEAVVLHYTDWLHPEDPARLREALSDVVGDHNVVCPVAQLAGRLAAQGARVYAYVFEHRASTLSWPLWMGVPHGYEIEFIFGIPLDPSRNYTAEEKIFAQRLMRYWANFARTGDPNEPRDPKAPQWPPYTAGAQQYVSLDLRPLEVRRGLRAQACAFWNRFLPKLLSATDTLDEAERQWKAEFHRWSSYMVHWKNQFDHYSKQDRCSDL

SMILES | inhibition at 10 µM [4] [%] | IC50 [5] [µM] | Ratio IC50 [6] | IC50 (Cholinesterase [7]) [µM] | IC50 (Acetylcholinesterase [8]) [µM] | other results
CCN(CC)CCCCCCOc1ccc(/C=C/C(=O)c2ccc(OCCCCCCN(CC)CC)cc2O)cc1 | 8.7 | 1.6 | 1.1 | 4.2 | 3.7 | inhibition [1]: 84.2%; inhibition [2]: 63.7%; Activity [3]: 1.1 Trolox eq
CCN(C)C(=O)Oc1cccc(/C=C/C(=O)c2ccccc2O)c1 |  |  |  |  |  | IC50 (Cholinesterase [9]): 3.1 µM
CCN(CC)Cc1ccc(/C=C/C(=O)c2ccc(OC)c(OC)c2)cc1O |  |  |  |  |  | IC50 [10]: 1.21 µM; inhibition [11]: 55%; IC50 (Acetylcholinesterase [12]): 0.44 µM
CCN(CC)c1ccc(/C=C/C(=O)c2cc(-c3ccc(C(C)C(=O)OC)cc3F)ccc2O)cc1 (stereo not drawn) |  |  |  |  |  | Activity [13]: 3.3 Trolox eq; inhibition (INH) [14]: 75.5%
O=C(/C=C/c1ccc(OCCCCCCN2CCCC2)cc1)c1ccccc1O | 15.6 | 18.5 | 5.6 | 50.2 | 8.9 | 
O=C(/C=C/c1ccccc1)c1ccc(OCCCCCCN2CCCC2)cc1O | 9.5 | 12.7 | 2.9 | 12.3 | 4.2 | IC50 (Cholinesterase [15]): 15.8 µM; IC50 (Acetylcholinesterase [16]): 3.2 µM
COc1cc(/C=C/C(=O)CC(=O)/C=C/c2ccc(O)c(OC)c2)ccc1O |  |  |  |  |  | Activity [17]: 56.5%; inhibition [1]: 76.5%
